{"data": "Assay results of several laboratories", "target": "Cyclin-dependent kinase 5 (CDK5, Homo sapiens, UniProt Q00535)", "note": "Each line is one published result; the experiments were not run side by side."}
{"Structure (SMILES)": "CN(C)c1nccc(-c2cnn3ncccc23)n1", "read-out": "binding", "concentration": "1 µM", "remaining binding [%]": 100}
{"Structure (SMILES)": "C[C@@H](c1ccc(-n2cnc3c(N)ncnc32)cc1)N1CCc2nn(C)c(Cc3ccccc3)c2C1=O", "read-out": "binding", "method": "competition with immobilised ligand", "concentration": "0.1 µM", "remaining binding [%]": 39}
{"Structure (SMILES)": "Nc1ncc2c(n1)-c1c([nH]c3ccc(C#CC4CC4)cc13)CCCC2", "read-out": "binding", "method": "competition with immobilised ligand", "concentration": "1 µM", "remaining binding [%]": 96}
{"Structure (SMILES)": "N[C@@H]1CCN(c2nccc(-c3cnn4ncccc34)n2)C1", "read-out": "binding", "concentration": "1 µM", "remaining binding [%]": 100}
{"Structure (SMILES)": "O=C(NCC1CCOCC1)c1n[nH]cc1NC(=O)c1c(F)cccc1F", "read-out": "binding", "method": "competition with immobilised ligand", "concentration": "1 µM", "remaining binding [%]": 83}
{"Structure (SMILES)": "CN([C@@H]1CCc2c(CC(=O)O)c3ccccc3n2C1)S(=O)(=O)c1ccc(F)cc1", "read-out": "cell-free assay", "method": "competition with immobilised ligand", "concentration": "1 µM", "remaining binding [%]": 100}
{"Structure (SMILES)": "COc1ccnn2ncc(-c3ccnc(N(C)C)n3)c12", "read-out": "binding", "concentration": "1 µM", "remaining binding [%]": 100}
{"Structure (SMILES)": "C[C@@H]1CN(c2cc(-c3nn(C)c4ccc(OC5(C)CC5)cc34)ncn2)C[C@H](C)O1", "read-out": "cell-free assay", "method": "competition with immobilised ligand", "concentration": "1 µM", "remaining binding [%]": 100}
{"Structure (SMILES)": "C[C@@H]1CCN(c2nccc(-c3cnn4ncccc34)n2)C1", "read-out": "binding", "concentration": "1 µM", "remaining binding [%]": 100}
{"Structure (SMILES)": "CNC(=O)Nc1ccc2c(c1)CC[C@@]21OC(=O)N(CC(=O)N(Cc2ccc(F)cc2)[C@@H](C)C(F)(F)F)C1=O", "read-out": "cell-free assay", "method": "competition with immobilised ligand", "concentration": "1 µM", "remaining binding [%]": 84}
{"Structure (SMILES)": "O=C(c1ccc(Nc2ncc(Cl)c(-c3cc4ccccc4s3)n2)cc1)N1CCC(N2CCCC2)CC1", "read-out": "binding", "method": "competition with immobilised ligand", "concentration": "1 µM", "remaining binding [%]": 42}
{"Structure (SMILES)": "CNCc1ccccc1-c1csc([C@H](C)Nc2nc(C)nc3cc(OC)c(OC)cc23)c1", "read-out": "cell-free assay", "method": "competition with immobilised ligand", "concentration": "1 µM", "remaining binding [%]": 98}
{"Structure (SMILES)": "c1cncc(-c2cccc(Nc3nccc(NC4CCCCC4)n3)c2)c1", "read-out": "binding", "method": "competition with immobilised ligand", "concentration": "10 µM", "remaining binding [%]": 81}
{"Structure (SMILES)": "CN(C)c1ncc(F)c(-c2cnn3ncccc23)n1", "read-out": "binding", "concentration": "1 µM", "remaining binding [%]": 82}
{"Structure (SMILES)": "Cn1cc(Cl)c2c(Oc3c(F)cc(Nc4cc(Cl)nc(N)n4)cc3F)ccnc21", "read-out": "cell-free assay", "method": "competition with immobilised ligand", "concentration": "0.1 µM", "remaining binding [%]": 100}
{"Structure (SMILES)": "CN(C)c1nccc(-c2cnc3ncccn23)n1", "read-out": "binding", "concentration": "1 µM", "remaining binding [%]": 91}
{"Structure (SMILES)": "CCS(=O)(=O)c1cc2cc(C[C@](O)(CC(C)(C)c3ccc(F)cc3C(N)=O)C(F)(F)F)[nH]c2cn1", "read-out": "cell-free assay", "method": "competition with immobilised ligand", "concentration": "1 µM", "remaining binding [%]": 100}
{"Structure (SMILES)": "COc1cnc(Nc2cccc(S(N)(=O)=O)c2)nc1N1CCN(c2ccccc2)C(=O)C1", "read-out": "binding", "method": "competition with immobilised ligand", "concentration": "1 µM", "remaining binding [%]": 100}
{"Structure (SMILES)": "O=C(c1ccc(Nc2ncc(Cl)c(-c3ccc(Cl)s3)n2)cc1)N1CCC(N2CCCC2)CC1", "read-out": "binding", "method": "competition with immobilised ligand", "concentration": "1 µM", "remaining binding [%]": 26}
{"Structure (SMILES)": "Cc1cc(NC(=O)c2cccc(S(F)(F)(F)(F)F)c2)cc(-n2ccn3nc(-c4cccnc4)cc23)c1", "read-out": "cell-free assay", "method": "competition with immobilised ligand", "concentration": "1 µM", "remaining binding [%]": 100}
{"Structure (SMILES)": "Cc1cnc(Nc2ccc(C(=O)N3CCC(N4CCCC4)CC3)cc2)nc1-c1cc2ccccc2s1", "read-out": "binding", "method": "competition with immobilised ligand", "concentration": "1 µM", "remaining binding [%]": 76}
{"Structure (SMILES)": "COc1cnc(Nc2cccc(S(N)(=O)=O)c2)nc1N1CCN(c2ccccc2)CC1", "read-out": "binding", "method": "competition with immobilised ligand", "concentration": "1 µM", "remaining binding [%]": 100}
